Most compounds without a hit are left out; they make up all but 2% or so of the library.
Exocytosis inh: blocks lytic granule exocytosis. TALL-104 LAMP-1 surface exposure, flow cytometry; cells stimulated with thapsigargin and PMA. inhibition, % at 10 µM. actives 0.66% (n = 360,000). AID 651702;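 active = inhibition above about 55%, limit read from the data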
DAGLB inh: diacylglycerol lipase beta (human) inhibition; Q8NCG7; inhibition, % at 5.17 µM; actives 0.059% (n = 340,000); HEK293T DAGLB membrane lysate, EnzChek fluorogenic substrate; in the data active = inhibition above about 34%;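 also: 0% = enzyme with vehicle and 100% = wells lacking enzyme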
VLA-4 inh: inhibition in a human VLA-4 binding assay; P13612; VLA-4 expressing cells, ligand binding flow cytometry; inhibition, % (about 7 µM as worked out from the volumes in the protocol); actives 0.2% (n = 330,000); AID 2557; in the data active = inhibition above about 50%
MT1-MMP act inh: inhibitors of human MT1-MMP activation. P50281. actives 0.061% (n = 360,000). HT1080 RFP-PRO-GFP cells, GFP/RFP ratio fluorescence, overnight; percent of plate control window, DMSO zero. GFP/RFP ratio change, % at 20 µM;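 active = GFP/RFP ratio change of at least 30% with cell ATP level not reduced by more than half and red fluorescence within 50% of control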
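Material: RFP-PRO-GFP reporter HT1080 cells. Dosing: single-point 20 µM compound, 1% DMSO. Controls: DMSO and RFP-L50D-GFP cell wells. Timing: cells overnight before dosing, compound overnight, 37 °C, 5% CO2. Measure: GFP/RFP fluorescence ratio.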
FGF22 binding: binders of recombinant human FGF22 by thermal shift; Q9HCT0; AID 651658; actives 1.5% (n = 340,000); SYPRO orange fluorescence; percent of sucrose octasulfate shift, DMSO zero; activity (Tm shift, normalised), % at 9.99 µM;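 active = mean Tm shift, scaled 0 neutral to 100 positive control, at about 1.3% or above, every replicate too, limit read from the data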
Target sequence (Q9HCT0 whole entry, looked up): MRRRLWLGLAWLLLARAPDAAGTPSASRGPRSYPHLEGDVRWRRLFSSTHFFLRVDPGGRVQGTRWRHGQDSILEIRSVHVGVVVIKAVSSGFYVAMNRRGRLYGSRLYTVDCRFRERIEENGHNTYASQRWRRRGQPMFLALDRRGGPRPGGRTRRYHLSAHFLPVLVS
ABCB6 inh 2: blocks the human ABCB6 transporter; Q9NP58; K562-ABCB6 porphyrin accumulation, flow cytometry, 1 h; hits give low values; fluorescence ratio to DMSO, % at 10 µM; actives 0.19% (n = 360,000); AID 602162;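 active = fluorescence ratio to DMSO below 75%, the collection mean minus 3 SD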;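 also: signal is porphyrin accumulated inside mitochondria; 100% equals median channel fluorescence of DMSO control wells; lower ratio means ABCB6 inhibition with less porphyrin fluorescence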
Starred values were filed as active, the others as inactive; / = no result shown.

SMILES | Exocytosis inh | DAGLB inh | VLA-4 inh | MT1-MMP act inh | FGF22 binding | ABCB6 inh 2
C[C@@H]1CN([C@@H](C)CO)C(=O)Cc2cc(NS(=O)(=O)c3cn(C)cn3)ccc2O[C@H]1CN(C)Cc1ccc(-c2ccccc2)cc1 | / | / | / | / | -0.6 | /
CC[C@H](C)[C@H](NC(N)=O)C(=O)NCCc1ccc(OC)cc1 | 10.7 | -1.2 | 11.5 | -1.7 | 0.1 | 96.0
CCNC(=O)C1(C)CCCN(C(=O)c2sc(-c3ccccc3)nc2C)C1 (centres undefined) | 3.8 | / | / | 3.6 | 43.0* | 96.0
COCC(=O)OCC(=O)N1N=C(c2ccc(Cl)cc2)CC1c1ccco1 (centres undefined) | 2.1 | 0.3 | 1.0 | 2.9 | 44.0* | 97.0
Clc1ccc(N=c2ssnc2Cl)cc1 | 82.4* | 1.0 | 0.2 | -0.9 | / | 95.0
Cc1ccc(F)cc1C(=O)N1CCC1(C)C(=O)O (centres undefined) | -8.0 | / | / | 4.4 | 0.2 | 110.0
CCN(CC)P(=O)(Nc1ccccc1Br)c1ccc(N(C)C)cc1NC(=O)c1ccco1 (centres undefined) | -2.0 | -1.5 | 5.5 | -11.9 | 44.0* | 98.0
COCCCNc1ncnc2c1sc1nc(-c3ccco3)c3c(c12)CC(C)(C)OC3 | 7.1 | -0.9 | -4.1 | 0.7 | 0.1 | 94.0
CN(CCc1cnn(C)c1)C(=O)CCc1nnc(CCCc2ccccc2)o1 | 1.5 | 2.2 | 4.9 | 3.8 | 43.3* | 97.0
COC(=O)COc1cc(OCC(=O)OC)c2c(C)c(Cl)c(=O)oc2c1 | -0.8 | 0.6 | 19.1 | 3.8 | / | 101.0
O=S(=O)(c1ccccc1)c1ccc(C(F)(F)F)cn1 | 3.0 | 3.6 | 3.8 | -3.8 | 43.6* | 96.0
C[C@@H]1CN([C@H](C)CO)C(=O)Cc2cc(NC(=O)Cc3cn(C)c4ccccc34)ccc2O[C@@H]1CN(C)S(=O)(=O)c1cccs1 | / | / | / | / | -0.1 | /
Nc1nc(-c2cccs2)c(CC(=O)O)s1 | 2.5 | -1.9 | 8.3 | -57.7 | 0.4 | 107.0
COc1ccc(N2CCN(c3ncnc4scc(-c5ccc(F)cc5)c34)CC2)cc1 | 4.8 | -3.9 | -3.1 | -4.2 | -0.3 | 103.0
COc1ccc(/C=C/C=C2\NC(=S)NC2=O)cc1 | 57.9* | -0.2 | 5.4 | -5.4 | 0.2 | 103.0
CCNC(=O)[C@@H]1[C@@H](CO)[C@@H]2Cn3c(cccc3=O)[C@@H]2N1C(=O)C1CCCC1 | / | / | / | / | -0.1 | /
CCCNC(=O)Nc1ccc2c(c1)OC[C@@H](C)N(Cc1ccncc1)C[C@H](C)[C@H](OC)CN(C)C2=O | / | / | / | / | 0.6 | /
O=C1N[C@@H](Cc2ccccc2)COCn2nncc2CC[C@@H]1Cc1ccccc1 | / | / | / | / | 0.0 | /
Cc1cc(NC(=O)COc2ccccc2C)no1 | 1.5 | -0.7 | -5.6 | 0.7 | 44.1* | 183.0
Cc1ccc(N/N=C(\C#N)C(N)=S)cc1C | 13.8 | 4.6 | 28.3 | -5.1 | 43.8* | 95.0
Cc1sc(NC(=O)CS(=O)(=O)c2ccccc2)c(C(N)=O)c1C | -0.1 | 0.4 | -6.1 | -0.5 | 8.3* | 92.0
Cc1ccc(NS(=O)(=O)c2ccc(C(=O)NCC3CCCO3)cc2)cc1 (centres undefined) | 1.7 | 1.5 | 4.7 | 1.3 | 43.7* | 98.0
COc1ccc(/C=C/C(=O)OCC(=O)NCC2CCCO2)cc1 (centres undefined) | -2.4 | -1.8 | 0.5 | -0.1 | 44.0* | 97.0
C/C(N)=C(/C#N)C(=O)COC(=O)CNS(=O)(=O)c1c(F)cccc1F | 0.7 | 0.1 | 8.7 | 1.0 | 43.5* | 101.0
O=C(NCc1cccnc1)Nc1ccc2c(c1)OCO2 | -11.3 | -2.8 | 15.0 | -0.8 | 43.2* | 99.0
SMILES | Exocytosis inh | DAGLB inh | VLA-4 inh | MT1-MMP act inh | FGF22 binding | ABCB6 inh 2
COCc1cn(CC[C@H]2CC[C@H](NC(=O)Nc3ccc(F)cc3)[C@H](CO)O2)nn1 | / | / | / | / | 0.0 | /
C[C@@H]1CCCCO[C@@H](CN(C)S(=O)(=O)c2cccs2)[C@@H](C)CN([C@@H](C)CO)C(=O)c2cc(NC(=O)c3ccccc3)ccc2O1 | / | / | / | / | 0.1 | /
O=C(CN1C(=O)CCC1=O)Nc1nc(-c2ccc3ccccc3c2)cs1 | 10.5 | -3.8 | -1.6 | -2.1 | 43.5* | 95.0
O=C(C[C@H]1CC[C@@H]2[C@H](COC[C@@H](O)CN2CC2CCOCC2)O1)NCC1CC1 | / | / | / | / | 0.0 | /
Cc1nn(C)cc1C(C(=O)NC1CCCCC1)N(CCc1ccccc1)C(=O)c1cnccn1 (centres undefined) | -1.7 | 2.7 | 4.4 | 2.3 | 43.3* | 97.0
O=C(/C=C/c1ccccc1F)c1cccc([N+](=O)[O-])c1 | 85.4* | 3.9 | 21.8 | -4.2 | / | 108.0
O=S(=O)(/C(=C\c1ccc(C(F)(F)F)cc1)c1nc2ccccc2[nH]1)c1ccccc1 | 69.7* | 0.6 | / | -10.2 | / | 94.0
COc1ccc(NC(=S)NC(=O)c2ccccc2Cl)cc1 | -16.1 | -4.3 | 6.7 | 2.6 | 43.2* | 97.0
O=C1C2CCCN2C(=O)N1CCCN1CCN(c2ccc([N+](=O)[O-])cc2)CC1 (centres undefined) | -4.5 | 0.2 | 7.5 | 3.3 | -0.1 | 153.0
COc1ccc(-c2cc(=O)oc3cc(OC(C)C(=O)NCc4ccccn4)ccc23)cc1 (centres undefined) | -0.6 | -0.7 | -12.0 | 6.4 | 48.8* | 96.0
COc1cc2c(cc1OC)C(NC(=O)C(F)(F)F)CNC2=O (centres undefined) | -1.6 | 1.8 | -9.7 | -9.8 | 43.0* | 109.0
CCC(=O)N1C[C@@H](C)[C@@H](OC)CN(C)C(=O)c2cc(NC(=O)C3CC3)ccc2OC[C@@H]1C | / | / | / | / | 0.0 | /
O=C/C=C/c1ccc(/C=C/c2ccccc2)cc1 | / | / | / | / | 0.1 | /
C[C@H](CO)N1C[C@H](C)[C@@H](CN(C)S(C)(=O)=O)OCCCC[C@H](C)Oc2ccc(NC(=O)Nc3ccc(F)cc3)cc2C1=O | / | / | / | / | -0.3 | /
CCCn1nc([N+](=O)[O-])c(C(C#N)c2nc3ccccc3s2)c(Cl)c1=O (centres undefined) | 51.8 | 67.5* | 13.8 | 21.2 | / | 91.0
C[C@@H]1CN([C@H](C)CO)C(=O)c2cc(NC(=O)Nc3ccccc3)ccc2O[C@@H](C)CCCCO[C@@H]1CN(C)C(=O)NC1CCCCC1 | / | / | / | / | 0.0 | /
CC(NC(=O)c1ccc(F)cc1)c1ccccc1 (centres undefined) | -4.3 | -1.5 | 9.7 | 0.8 | / | 87.0
COc1ccc(Cl)cc1S(=O)(=O)N1CCN=C1c1ccccc1 | 26.4 | 0.6 | -0.9 | 1.0 | 0.0 | 104.0

Bioassay records deposited in PubChem BioAssay by several laboratories.
